In ChEMBL document CHEMBL1151809, “Prenylated and benzylated flavonoids from the fruits of Cudrania tricuspidata” (J Nat Prod, 2009):

How the values were obtained:
RAW264.7 [1] = assay: Cytotoxicity against mouse RAW264.7 cells by CCK-8 assay; type: cell-based
How it was run: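 Viability read by CCK-8 on the cells remaining after the Griess nitrite assay of the LPS-stimulated RAW 264.7 cultures.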

RAW264.7 [2] = assay: Inhibition of LPS-induced nitric oxide production in mouse RAW264.7 cells by Griess assay; type: functional, cell-based
How it was run: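 LPS-stimulated RAW 264.7 cells; NO output measured as nitrite in culture supernatant by Griess reagent. IC50 derived, reported as mean ± SD from three separate experiments. Aminoguanidine run as positive control.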

For `CC(C)=CCc1c(O)c(CC=C(C)C)c2occ(-c3ccc(O)cc3)c(=O)c2c1O`, the Activity (RAW264.7 [1]) was “Non-toxic” and the IC50 (RAW264.7 [2]) was 19.2 µM.

In the case of `COc1ccc(-c2coc3cc4c(c(O)c3c2=O)C=CC(C)(C)O4)cc1O`, the Activity (RAW264.7 [1]) is reported as “Non-toxic” and the IC50 (RAW264.7 [2]) is reported as greater than 50 µM.

`C=C(C)C(O)Cc1c(O)cc2occ(-c3ccc(OC)cc3)c(=O)c2c1O` (stereo not given) was tested, and the Activity (RAW264.7 [1]) was “Non-toxic” and the IC50 (RAW264.7 [2]) was greater than 50 µM.

`CO[C@@H]1c2c(c(CC=C(C)C)c(O)c3c(=O)c(-c4ccc(O)cc4)coc23)O[C@H]1C(C)(C)O` was tested, and the Activity (RAW264.7 [1]) was “Non-toxic” and the IC50 (RAW264.7 [2]) was 11.8 µM.

In the case of `CC(C)=CCc1c2oc(C(C)(C)O)cc2c(O)c2c(=O)c(-c3ccc(O)cc3)coc12`, the Activity (RAW264.7 [1]) is reported as “Non-toxic” and the IC50 (RAW264.7 [2]) is reported as 12.1 µM.

In the case of `O=C1c2c(O)cc(O)c(Cc3ccc(O)cc3)c2O[C@H](c2ccc(O)cc2)[C@H]1O`, the Activity (RAW264.7 [1]) is reported as “Non-toxic” and the IC50 (RAW264.7 [2]) is reported as greater than 50 µM.

For `C=C(C)C(O)Cc1c(O)c(CC=C(C)C)c(O)c2c(=O)c(-c3ccc(O)cc3)coc12` (stereo not given) [ERYSENEGALENSEIN E], the Activity (RAW264.7 [1]) was “Non-toxic” and the IC50 (RAW264.7 [2]) was 18.4 µM.

For `O=C1c2c(O)c(Cc3ccc(O)cc3)c(O)c(Cc3ccc(O)cc3)c2O[C@H](c2ccc(O)cc2)[C@H]1O` [GERICUDRANIN D], the Activity (RAW264.7 [1]) was “Non-toxic” and the IC50 (RAW264.7 [2]) was greater than 50 µM.

With `O=C1c2c(cc(O)c(Cc3ccc(O)cc3)c2O)O[C@H](c2ccc(O)cc2)[C@H]1O` [GERICUDRANIN E] the Activity (RAW264.7 [1]) was “Non-toxic” and the IC50 (RAW264.7 [2]) was 41.8 µM.

In the case of `C=C(C)C(O)Cc1c(O)c(CC=C(C)C)c2occ(-c3ccc(O)cc3)c(=O)c2c1O` (stereo not given) [ISOERYSENEGALENSEIN E], the Activity (RAW264.7 [1]) is reported as “Non-toxic” and the IC50 (RAW264.7 [2]) is reported as 12.7 µM.

`O=c1c(-c2ccc(O)c(O)c2)coc2cc(O)cc(O)c12` [OROBOL] was tested, and the Activity (RAW264.7 [1]) was “Non-toxic” and the IC50 (RAW264.7 [2]) was 18.7 µM.

`N=C(N)NN` [PIMAGEDINE] was tested, and the IC50 (RAW264.7 [2]) was 28 µM.

In the case of `CC(C)=CCc1c2c(c3occ(-c4ccc(O)cc4)c(=O)c3c1O)CC(C(C)(C)O)O2` (stereo not given) [SENEGALENSIN], the Activity (RAW264.7 [1]) is reported as “Non-toxic” and the IC50 (RAW264.7 [2]) is reported as 13.1 µM.
